Measured values taken from ChEMBL document CHEMBL1147958, “Evaluation of the anti-inflammatory and anti-nociceptive activities of novel synthesized melatonin analogues” (2007).

How the values were obtained:
Rattus norvegicus [1] = assay: […] in Sprague-Dawley rat assessed as inhibition of indomethacin-induced gastric lesions severity at 5.13 mg/kg, sc; type: functional; details: Stomach, route subcutaneous
In short: (§1)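 Sprague-Dawley rats (120–130 g, food and water ad libitum) got indomethacin 20 mg/kg s.c. to induce gastric mucosal damage, with the test agent given s.c. at the time of indomethacin injection. Rats were killed 24 h later. Stomachs were opened along the greater curvature, rinsed with saline, and lesions counted and severity-scored on a previously described scale. Results are % decrease versus the indomethacin control.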

Rattus norvegicus [2] = assay: Inhibition of carrageenan-induced paw oedema in Sprague-Dawley rat at 5.13 mg/kg, sc after 3 hrs; type: functional; details: read-out: Inhibition, route subcutaneous
In short: (§2)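 Rats (n = 6/group) got the test agent s.c. (0.5 mL) as a 30 min pretreatment. Oedema was induced by sub-plantar 1% lambda-carrageenan in saline into the right hind paw, with saline in the contralateral paw. Paw volume was measured by plethysmometer before injection and at 1, 2, 3 and 4 h, and expressed as % change from pre-drug values.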

Rattus norvegicus [3] = assay: Antinociceptive activity in Sprague-Dawley rat at 5.13 mg/kg, sc assessed as increase in latency time after 2 hrs by hot plate method; type: functional; details: route subcutaneous
In short: (§3)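 Rats (n = 6/group) were dosed s.c. 30 min before testing on a hot-plate held at 52 °C, 30 s cut-off. Reaction latency was read at 1 and 2 h and expressed as % increase over each group's pre-drug basal latency, with indomethacin as the reference control. Groups were compared by ANOVA and Duncan's test.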

Mus musculus [4] = assay: Antinociceptive activity in Swiss Albino mouse assessed as inhibition of acetic acid-induced writhes per 30 min at 5.13 mg/kg, sc; details: 0.5 h, read-out: Inhibition
Rattus norvegicus [5] = assay: Inhibition of carrageenan-induced paw oedema in Sprague-Dawley rat at 5.13 mg/kg, sc after 1 hr; type: functional; details: read-out: Inhibition, route subcutaneous; in short: as §2
Rattus norvegicus [6] = assay: Antinociceptive activity in Sprague-Dawley rat at 5.13 mg/kg, sc assessed as increase in latency time after 1 hr by hot plate method; type: functional; details: route subcutaneous; in short: as §3
Rattus norvegicus [7] = assay: Antinociceptive activity in Sprague-Dawley rat assessed as inhibition of number of indomethacin-induced gastric lesions at 5.13 mg/kg, sc; type: functional; details: Stomach, route subcutaneous; in short: as §1
Rattus norvegicus [8] = assay: Inhibition of carrageenan-induced paw oedema in Sprague-Dawley rat at 5.13 mg/kg, sc after 4 hrs; type: functional; details: read-out: Inhibition, route subcutaneous; in short: as §2
Rattus norvegicus [9] = assay: Inhibition of carrageenan-induced paw oedema in Sprague-Dawley rat at 5.13 mg/kg, sc after 2 hrs; type: functional; details: read-out: Inhibition, route subcutaneous; in short: as §2
Rattus norvegicus [10] = assay: Antinociceptive activity in sc dosed Sprague-Dawley rat assessed as increase in latency time after 1 hr by hot plate method; type: functional; in short: as §3
Rattus norvegicus [11] = assay: Antinociceptive activity in sc dosed Sprague-Dawley rat assessed as increase in latency time after 2 hrs by hot plate method; type: functional; in short: as §3
Rattus norvegicus [12] = assay: Inhibition of carrageenan-induced paw oedema in Sprague-Dawley rat at 4 mg/kg, sc after 3 hrs; type: functional; details: read-out: Inhibition, route subcutaneous; in short: as §2
Rattus norvegicus [13] = assay: Antinociceptive activity in Sprague-Dawley rat at 4 mg/kg, sc assessed as increase in latency time after 2 hrs by hot plate method; type: functional; details: route subcutaneous; in short: as §3
Rattus norvegicus [14] = assay: Inhibition of carrageenan-induced paw oedema in Sprague-Dawley rat at 4 mg/kg, sc after 1 hr; type: functional; details: read-out: Inhibition, route subcutaneous; in short: as §2
Rattus norvegicus [15] = assay: Inhibition of carrageenan-induced paw oedema in Sprague-Dawley rat at 4 mg/kg, sc after 4 hrs; type: functional; details: read-out: Inhibition, route subcutaneous; in short: as §2
Rattus norvegicus [16] = assay: Inhibition of carrageenan-induced paw oedema in Sprague-Dawley rat at 4 mg/kg, sc after 2 hrs; type: functional; details: read-out: Inhibition, route subcutaneous; in short: as §2
Rattus norvegicus [17] = assay: Antinociceptive activity in Sprague-Dawley rat at 4 mg/kg, sc assessed as increase in latency time after 1 hr by hot plate method; type: functional; details: route subcutaneous; in short: as §3
Mus musculus [18] = assay: Antinociceptive activity in Swiss Albino mouse assessed as inhibition of acetic acid-induced writhes per 30 min at 4 mg/kg, sc; details: 0.5 h, read-out: Inhibition
Rattus norvegicus [19] = assay: […] in Sprague-Dawley rat assessed as inhibition of indomethacin-induced gastric lesions severity at 4 mg/kg, sc; type: functional; details: Stomach, route subcutaneous; in short: as §1
Rattus norvegicus [20] = assay: […] in Sprague-Dawley rat assessed as inhibition of number of indomethacin-induced gastric lesions at 4 mg/kg, sc; type: functional; details: Stomach, route subcutaneous; in short: as §1

`COc1ccc2c(c1)c(CCNC(C)=O)c1n2C(=O)C=C1C` was tested, and the inhibition in vivo at 5.13 mg/kg (Rattus norvegicus [1]) was 82.6%, the inhibition in vivo at 5.13 mg/kg (Rattus norvegicus [2]) was 43% and the Activity (Rattus norvegicus [3]) was 144.6%. For the same molecule, the inhibition in vivo at 5.13 mg/kg (Mus musculus [4]) was 68.7%, the inhibition in vivo at 5.13 mg/kg (Rattus norvegicus [5]) was 67.3% and the Activity (Rattus norvegicus [6]) was 116.6%. The inhibition in vivo at 5.13 mg/kg (Rattus norvegicus [7]) was 72.6%, the inhibition in vivo at 5.13 mg/kg (Rattus norvegicus [8]) was 28.8% and the inhibition in vivo at 5.13 mg/kg (Rattus norvegicus [9]) was 59.4%.
With `COc1ccc2c(c1)c(CC(=O)O)c(C)n2C(=O)c1ccc(Cl)cc1` [INDOMETHACIN] the Activity (Rattus norvegicus [10]) was 176.7% and the Activity (Rattus norvegicus [11]) was 286.6%.
`COc1ccc2[nH]cc(CCNC(C)=O)c2c1` [MELATONIN] showed an inhibition in vivo at 4 mg/kg (Rattus norvegicus [12]) of 44.4%, an Activity (Rattus norvegicus [13]) of 96% and an inhibition in vivo at 4 mg/kg (Rattus norvegicus [14]) of 50.8%. It also gave an inhibition in vivo at 4 mg/kg (Rattus norvegicus [15]) of 30%, an inhibition in vivo at 4 mg/kg (Rattus norvegicus [16]) of 50.1% and an Activity (Rattus norvegicus [17]) of 39.7%. The inhibition in vivo at 4 mg/kg (Mus musculus [18]) was 55.6%, the inhibition in vivo at 4 mg/kg (Rattus norvegicus [19]) was 69% and the inhibition in vivo at 4 mg/kg (Rattus norvegicus [20]) was 56.3%.
